Results reported in ChEMBL document CHEMBL1125007 (J Med Chem, 1990).

Key:
P388 [1] = test: Cytotoxicity against P388 leukemia cell line; assay type: functional, cell-based; conditions: Mus musculus
In short: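 P388 murine leukemia cells kept in log phase in RPMI 1640 with 10% fetal calf serum. Drug was present in 96-well microcultures for the whole 72 h growth period. Final cell density was read by a slightly modified MTT method. IC50 is the nominal concentration cutting density to 50% of controls, with eight control cultures per plate.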

UV4 (Cricetulus griseus) = test: Relative cytotoxic potency given as Hypersensitivity ratio of (IC50 for AA8 cell line) to (IC50 for UV4 cell line)
P388 [2] = test: Increase in life span of the drug treated animals against P388 leukemia when treated at a optimal dose of 45 mg/kg; assay type: functional; conditions: Mus musculus
In short: (§1)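 Single intraperitoneal dose given in 0.1 or 0.2 mL of 30% v/v ethanol-water on day 1 after intraperitoneal inoculation of 10^6 P388 leukemia cells. ILS is the percent increase in lifespan of treated tumor-bearing animals at that optimal dose.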

[3] = Relative lipophilicity; assay type: physicochemical; conditions: octanol/water
In short: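 Relative lipophilicity of the side-chain fragment -NH(CH2)nX-, calculated from substituent fragment values.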

CHO-AA8 = test: Cytotoxicity against AA8 cell line; assay type: functional, cell-based; conditions: Cricetulus griseus
In short: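 AA8 Chinese hamster ovary cells kept in log phase in Alpha MEM with 10% fetal calf serum. Drug was applied in 96-well microcultures for 18 h, then removed by three washes with fresh medium. Cells grew a further 72 h before cell density was read by methylene blue staining. IC50 is the nominal concentration cutting density to 50% of controls, with eight controls per plate.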

P388 [4] = test: Optimal dose (i.p.) given after inoculation with wild type 10 E 6 P388/W leukemia cell lines, measured on day 1; assay type: functional, Mus musculus; in short: as §1
P388 [5] = test: Increase in life span of the drug treated animals against P388 leukemia when treated at a optimal dose of 65 mg/kg; No activity at all doses; assay type: functional, organism-based; set-up: dose 65 mg/kg; conditions: Mus musculus; in short: as §1
P388 [6] = test: Increase in life span of the drug treated animals against P388 leukemia when treated at a optimal dose of 13.3 mg/kg; assay type: functional; conditions: Mus musculus; in short: as §1
P388 [7] = test: Increase in life span of the drug treated animals against P388 leukemia when treated at a optimal dose of 8.9 mg/kg; assay type: functional; conditions: Mus musculus; in short: as §1
[8] = Rate constant for alkylation of 4-(4-nitrobenzyl)pyridine; assay type: ADME
Nucleic Acid [9] = test: pBR322/DHFR26 DNA crosslinking ability at a concentration of 0.2 uM determined after Agarose gel electrophoresis run for 4 hr; + indicates Significant crosslinking; assay type: functional
Nucleic Acid [10] = test: pBR322/DHFR26 DNA crosslinking ability at a concentration of 0.02 uM determined after Agarose gel electrophoresis run for 4 hr; + indicates Significant crosslinking; assay type: functional
[11] = Rate constant for hydrolysis in aqueous acetone.; assay type: ADME; set-up: scale not given here; conditions: buffer
Nucleic Acid [12] = test: DNA crosslinking ability at a concentration of 0.2 uM determined after Agarose gel electrophoresis run for 24 hr; + indicates Significant crosslinking; assay type: functional
Nucleic Acid [13] = test: DNA crosslinking ability at a concentration of 0.2 uM determined after Agarose gel electrophoresis run for 24 hr; ++ indicates extensive crosslinking; assay type: functional
Nucleic Acid [14] = test: pBR322/DHFR26 DNA crosslinking ability at a concentration of 0.2 uM determined after Agarose gel electrophoresis run for 4 hr; ++ extensive Significant crosslinking; assay type: functional
Nucleic Acid [15] = test: pBR322/DHFR26 DNA crosslinking ability at a concentration of 0.02 uM determined after Agarose gel electrophoresis run for 4 hr; +/- indicates Slight crosslinking; assay type: functional
P388 [16] = test: Increase in life span of the drug treated animals against P388 leukemia when treated at a optimal dose of 65 mg/kg; assay type: functional; conditions: Mus musculus; in short: as §1
P388 [17] = test: Increase in life span of the drug treated animals against P388 leukemia when treated at a optimal dose of 26 mg/kg; assay type: functional; conditions: Mus musculus; in short: as §1
P388 [18] = test: Increase in life span of the drug treated animals against P388 leukemia when treated at a optimal dose of 30 mg/kg; assay type: functional; conditions: Mus musculus; in short: as §1

Row | Structure (SMILES) | IC50 (P388 [1]) | HF (UV4 (Cricetulus griseus)) | Relative lipophilicity [3] | IC50 (CHO-AA8) | OD (P388 [4]) | further results
1 | O=C(O)CCCc1ccc(N(CCCl)CCCl)cc1 [CHLORAMBUCIL] | 7500 nM | 58 |  |  |  | 
2 | ClCCN(CCCl)c1ccc(OCCCCNc2c3ccccc3nc3ccccc23)cc1 | 63 nM | 55 | 0.64 | 280 nM | 45 mg/kg | ILS at 45 mg/kg (P388 [2]): 47%
3 | Cl.O=S(=O)(CCCNc1c2ccccc2nc2ccccc12)c1ccc(N(CCCl)CCCl)cc1 | 2600 nM | 5.1 | -1.14 | 9800 nM | 45 mg/kg | ILS (P388 [5]): No activity
4 | O=S(=O)(CCCCCNc1c2ccccc2nc2ccccc12)c1ccc(N(CCCl)CCCl)cc1 | 750 nM | 1 | -0.38 |  |  | 
5 | Cl.Cl.Cl.Cl.ClCCN(CCCl)c1ccc(SCCCNc2c3ccccc3nc3ccccc23)cc1 | 360 nM | 18 | 0.79 | 1100 nM | 13.3 mg/kg | ILS at 13.3 mg/kg (P388 [6]): 38%
6 | Cl.O=S(=O)(CCCCNc1c2ccccc2nc2ccccc12)c1ccc(N(CCCl)CCCl)cc1 | 1900 nM | 1.4 | -0.92 | 1700 nM | 30 mg/kg | ILS (P388 [5]): No activity
7 | ClCCN(CCCl)c1ccc(SCCCCCNc2c3ccccc3nc3ccccc23)cc1 | 380 nM | 19 | 1.76 |  |  | 
8 | Cl.Cl.Cl.Cl.ClCCN(CCCl)c1ccc(OCCCNc2c3ccccc3nc3ccccc23)cc1 | 47 nM | 54 | 0.26 | 380 nM | 8.9 mg/kg | ILS at 8.9 mg/kg (P388 [7]): 27%
9 | ClCCN(CCCl)c1ccc(CCCCCCNc2c3ccccc3nc3ccccc23)cc1 | 136 nM | 36 | 2.29 |  |  | KNBP [8]: 157000 s⁻¹; DNA crosslinking (Nucleic Acid [9]): Significant crosslinking; DNA crosslinking (Nucleic Acid [10]): Significant crosslinking; KH [11]: 33900 s⁻¹; DNA crosslinking (Nucleic Acid [12]): Significant crosslinking
10 | Cl.Cl.Cl.Cl.ClCCN(CCCl)c1ccc(CCCCCNc2c3ccccc3nc3ccccc23)cc1 | 82 nM | 59 | 1.75 | 310 nM | 45 mg/kg | DNA crosslinking (Nucleic Acid [13]): extensive crosslinking; KNBP [8]: 144000 s⁻¹; ILS at 45 mg/kg (P388 [2]): 58%; DNA crosslinking (Nucleic Acid [10]): extensive crosslinking; KH [11]: 32000 s⁻¹; DNA crosslinking (Nucleic Acid [14]): extensive crosslinking
11 | Cl.Cl.Cl.Cl.ClCCN(CCCl)c1ccc(CCCCNc2c3ccccc3nc3ccccc23)cc1 | 86 nM | 36 | 1.21 | 440 nM | 45 mg/kg | KNBP [8]: 225000 s⁻¹; DNA crosslinking (Nucleic Acid [9]): Significant crosslinking; ILS at 45 mg/kg (P388 [2]): 52%; DNA crosslinking (Nucleic Acid [15]): +/-; KH [11]: 20600 s⁻¹; DNA crosslinking (Nucleic Acid [12]): Significant crosslinking
12 | Cl.O=S(=O)(CCNc1c2ccccc2nc2ccccc12)c1ccc(N(CCCl)CCCl)cc1 | 2300 nM | 3.3 | -1.17 | 18300 nM | 65 mg/kg | ILS (P388 [5]): No activity
13 | Cl.Cl.Cl.Cl.ClCCN(CCCl)c1ccc(CCCNc2c3ccccc3nc3ccccc23)cc1 | 61 nM | 43 | 0.67 | 310 nM | 45 mg/kg | KNBP [8]: 146000 s⁻¹; DNA crosslinking (Nucleic Acid [9]): Significant crosslinking; ILS at 45 mg/kg (P388 [2]): 25%; DNA crosslinking (Nucleic Acid [15]): +/-; KH [11]: 14500 s⁻¹; DNA crosslinking (Nucleic Acid [12]): Significant crosslinking
14 | Cl.Cl.Cl.Cl.ClCCN(CCCl)c1ccc(SCCNc2c3ccccc3nc3ccccc23)cc1 | 372 nM | 24 | 0.42 | 1200 nM | 65 mg/kg | ILS at 65 mg/kg (P388 [16]): 37%
15 | Cl.ClCCN(CCCl)c1ccc(SCCCCNc2c3ccccc3nc3ccccc23)cc1 | 490 nM | 21 | 1.22 | 1370 nM | 26 mg/kg | ILS at 26 mg/kg (P388 [17]): 48%
16 | Cl.ClCCN(CCCl)c1ccc(OCCNc2c3ccccc3nc3ccccc23)cc1 | 72 nM | 54 | -0.02 | 270 nM | 30 mg/kg | ILS at 30 mg/kg (P388 [18]): 42%
17 | ClCCN(CCCl)c1ccc(OCCCCCNc2c3ccccc3nc3ccccc23)cc1 | 50 nM | 46 | 1.18 |  |  | DNA crosslinking (Nucleic Acid [12]): Significant crosslinking
